Laboratory results taken from ChEMBL document CHEMBL1147781, “Design, synthesis and in vitro antimalarial activity of an acylhydrazone library” (Bioorg Med Chem Lett, 2006).

Columns and labels:
[1] = test system: Plasmodium falciparum; assay: Antimalarial activity against chloroquine-resistant Plasmodium falciparum FcB1; assay type: functional, organism-based
In short: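 P. falciparum FcB1 (chloroquine-resistant) growth inhibition; IC50 reported as mean ± SD of two to three independent experiments.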

[2] = test system: MRC5; assay: Cytotoxicity against human diploid embryonic lung MRC5 cells by colorimetric MTT assay; assay type: functional
In short: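 Human MRC5 cells were used, with the value reported as CC50 in µM. Results are given as the mean ± SD of two to three independent experiments.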

[3] = test system: Plasmodium falciparum; assay: Growth inhibition of chloroquine-resistant Plasmodium falciparum FcB1 at 1 uM; assay type: functional
[4] = test system: MRC5; assay: Relative antimalarial activity to cytotoxicity as selectivity index (CC50/IC50); assay type: functional

SMILES | IC50 [1] | CC50 [2] | inhibition at 1 µM [3] | Ratio CC50/IC50 [4]
COc1ccc(C(=O)N/N=C/c2cc(C(C)(C)C)ccc2O)cc1 | 2300 nM | > 100000 nM | 53% | 
Cc1ccc(O)c(/C=N/NC(=O)c2ccc(C(C)(C)C)cc2)c1 | 2200 nM | 16300 nM | 65% | 7.4
Cc1ccc(O)c(/C=N/NC(=O)c2ccc(Cl)cc2)c1 | 1900 nM | > 100000 nM | 52% | 
CC(C)(C)c1ccc(O)c(/C=N/NC(=O)c2cccs2)c1 | 1600 nM | 12000 nM | 52% | 7.5
CCN(CC)CCCC(C)Nc1ccnc2cc(Cl)ccc12 (centres undefined) [CHLOROQUINE] |  | 50000 nM |  | 
CC(C)(C)c1ccc(O)c(/C=N/NC(=O)c2ccccc2)c1 | 1300 nM | 2600 nM | 59% | 2
CCN(CC)c1ccc(/C=N/NC(=O)c2ccc([N+](=O)[O-])cc2)c(O)c1 | 1000 nM | 2500 nM | 69% | 2.5
CC(C)(C)c1ccc(O)c(/C=N/NC(=O)c2ccc([N+](=O)[O-])cc2)c1 | 1600 nM | 1100 nM | 81% | 1
CC(C)(C)c1ccc(C(=O)N/N=C/c2cc(Br)ccc2O)cc1 | 1700 nM | > 100000 nM | 52% | 
CC(C)(C)c1ccc(O)c(/C=N/NC(=O)c2ccc(Cl)cc2)c1 | 2900 nM | 3600 nM | 69% | 1
CC(C)(C)c1ccc(O)c(/C=N/NC(=O)c2ccco2)c1 |  |  | 14% | 
CCN(CC)c1ccc(/C=N/NC(=O)c2ccc(O)cc2)c(O)c1 |  |  | 12% | 
COc1ccc(/C=N/NC(=O)c2ccc(C(C)(C)C)cc2)c(O)c1 |  |  | 43% | 
O=C(N/N=C/c1ccc(O)cc1O)c1ccc([N+](=O)[O-])cc1 |  |  | 18% | 
CCN(CC)c1ccc(/C=N/NC(=O)c2ccc(C(C)(C)C)cc2)c(O)c1 | 900 nM | 1100 nM | 73% | 1
CCN(CC)c1ccc(/C=N/NC(=O)c2ccccc2)c(O)c1 | 1100 nM | 1100 nM | 60% | 1
O=C(Cc1ccccc1)N/N=C/c1cccc(O)c1O |  |  | 19% | 
O=C(N/N=C/c1cc([N+](=O)[O-])ccc1O)c1ccncc1 |  |  | 15% | 
O=C(N/N=C/c1cc(Br)ccc1O)c1ccncc1 |  |  | 29% | 
